The record followed here is ChEMBL document CHEMBL1138658, “Novel 2-aminotetralin and 3-aminochroman derivatives as selective serotonin 5-HT7 receptor agonists and antagonists” (J Med Chem, 2004).

One assay deals with Adrenergic receptor beta (Rattus norvegicus, UniProt P18090+P10608+P26255). As to the kind of experiment: Inhibition of [3H]DHA binding to rat cortex Beta receptor.
Another assay addresses D(1A) dopamine receptor (Rattus norvegicus, UniProt P18901). As to the kind of experiment: Inhibition of [3H]SCH-23390 binding to rat striatum Dopamine receptor 1. The assay is classed as tissue-based.
For assay [1], the target named is T1, 5-hydroxytryptamine receptor 6 (Rattus norvegicus, UniProt P31388). As to the kind of experiment: Inhibition of [3H]-5-HT binding to rat 5-HT6 receptor.
T1 sequence (P31388 whole entry): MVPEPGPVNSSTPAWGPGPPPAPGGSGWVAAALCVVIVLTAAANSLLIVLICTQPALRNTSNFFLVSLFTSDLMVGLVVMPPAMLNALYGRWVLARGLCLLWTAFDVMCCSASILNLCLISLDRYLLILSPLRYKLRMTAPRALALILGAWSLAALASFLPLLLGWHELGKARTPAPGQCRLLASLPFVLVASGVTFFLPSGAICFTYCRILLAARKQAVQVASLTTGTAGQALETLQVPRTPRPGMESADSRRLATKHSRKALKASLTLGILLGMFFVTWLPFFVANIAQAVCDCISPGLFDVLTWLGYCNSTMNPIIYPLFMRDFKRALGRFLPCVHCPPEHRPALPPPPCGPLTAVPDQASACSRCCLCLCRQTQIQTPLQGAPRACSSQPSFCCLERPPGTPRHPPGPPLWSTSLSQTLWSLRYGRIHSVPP
Assay [2] deals with Muscarinic acetylcholine receptor. As to the kind of experiment: Inhibition of [3H]- QNB binding to rat cortex muscarinic receptor.
For assay [3], the target named is T2, 5-hydroxytryptamine receptor 1A (Homo sapiens, UniProt P08908).
T2 sequence (P08908 whole entry): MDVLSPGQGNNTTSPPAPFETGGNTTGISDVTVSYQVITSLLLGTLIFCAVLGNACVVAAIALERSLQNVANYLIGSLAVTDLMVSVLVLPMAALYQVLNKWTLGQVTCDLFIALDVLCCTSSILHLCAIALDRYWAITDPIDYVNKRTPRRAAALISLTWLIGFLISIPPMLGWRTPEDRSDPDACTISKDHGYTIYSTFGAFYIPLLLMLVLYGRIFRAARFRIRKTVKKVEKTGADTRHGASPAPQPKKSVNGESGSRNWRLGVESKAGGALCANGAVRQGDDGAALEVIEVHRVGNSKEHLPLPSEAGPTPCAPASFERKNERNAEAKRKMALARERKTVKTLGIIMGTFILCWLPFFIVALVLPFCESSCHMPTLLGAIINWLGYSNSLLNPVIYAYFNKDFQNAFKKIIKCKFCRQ
As to the kind of experiment: Inhibition of [3H]8-OH-DPAT binding to human 5-HT1A receptor. Summed up: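 Human 5-HT1A receptor expressed in CHO cells, labelled with [3H]-8-OH-DPAT.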

Assay [4] has as its target T3, Adrenergic receptor alpha-2 (Rattus norvegicus, UniProt P22086+P19328+P22909).
T3 sequence (P22086 whole entry): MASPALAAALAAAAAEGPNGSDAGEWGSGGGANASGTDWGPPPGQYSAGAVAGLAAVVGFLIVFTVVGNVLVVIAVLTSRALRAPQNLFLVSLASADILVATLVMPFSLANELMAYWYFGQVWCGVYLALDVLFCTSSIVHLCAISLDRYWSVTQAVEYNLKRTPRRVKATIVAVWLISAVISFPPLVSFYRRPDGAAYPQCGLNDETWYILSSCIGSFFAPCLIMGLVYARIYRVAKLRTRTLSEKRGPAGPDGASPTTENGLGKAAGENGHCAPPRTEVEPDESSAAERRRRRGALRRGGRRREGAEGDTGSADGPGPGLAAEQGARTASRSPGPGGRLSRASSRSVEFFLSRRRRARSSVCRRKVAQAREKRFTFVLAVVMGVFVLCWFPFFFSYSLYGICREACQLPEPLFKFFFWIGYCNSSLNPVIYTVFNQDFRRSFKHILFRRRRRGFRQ
T3 sequence (P19328 whole entry): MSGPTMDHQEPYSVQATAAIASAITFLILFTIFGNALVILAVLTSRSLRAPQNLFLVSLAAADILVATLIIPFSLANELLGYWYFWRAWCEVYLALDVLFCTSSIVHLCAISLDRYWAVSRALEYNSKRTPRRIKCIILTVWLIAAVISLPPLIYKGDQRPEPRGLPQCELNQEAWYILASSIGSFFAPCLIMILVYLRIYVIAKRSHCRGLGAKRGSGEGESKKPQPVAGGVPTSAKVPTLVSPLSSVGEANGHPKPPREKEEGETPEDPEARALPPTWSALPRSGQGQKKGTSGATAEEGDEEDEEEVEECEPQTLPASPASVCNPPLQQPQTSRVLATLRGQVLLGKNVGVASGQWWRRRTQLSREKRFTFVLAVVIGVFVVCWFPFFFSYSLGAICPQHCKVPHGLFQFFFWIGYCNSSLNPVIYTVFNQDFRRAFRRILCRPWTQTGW
T3 sequence (P22909 whole entry): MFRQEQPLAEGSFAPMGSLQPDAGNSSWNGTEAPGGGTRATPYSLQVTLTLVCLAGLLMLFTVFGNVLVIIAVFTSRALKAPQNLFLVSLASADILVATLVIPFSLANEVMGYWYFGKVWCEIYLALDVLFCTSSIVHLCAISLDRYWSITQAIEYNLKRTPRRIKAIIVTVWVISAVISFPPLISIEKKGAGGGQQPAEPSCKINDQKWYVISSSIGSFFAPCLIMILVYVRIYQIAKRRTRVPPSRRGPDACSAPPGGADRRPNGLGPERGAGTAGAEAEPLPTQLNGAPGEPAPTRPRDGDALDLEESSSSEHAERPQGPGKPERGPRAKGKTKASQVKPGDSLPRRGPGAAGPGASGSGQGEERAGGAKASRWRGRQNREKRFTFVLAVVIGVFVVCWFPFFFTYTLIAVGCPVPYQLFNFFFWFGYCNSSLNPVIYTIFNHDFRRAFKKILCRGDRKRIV
As to the kind of experiment: Inhibition of [3H]RX-821002 binding to rat cortex Alpha 2 receptor.

Assay [5] deals with 5-hydroxytryptamine receptor 7 (Rattus norvegicus) (UniProt P32305). In words: Stimulation of cAMP production in CHO cells expressing rat 5-hydroxytryptamine 7 receptor. The assay is classed as functional, cell-based. In a few lines:
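cAMP production in CHO cells expressing rat 5-HT7 receptor. Efficacy is expressed as percent of the 5-HT-stimulated production.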

Assay [6] concerns the target 5-hydroxytryptamine receptor 7 (Rattus norvegicus, UniProt P32305). In words: Inhibition of [3H]-5-HT binding to rat 5-hydroxytryptamine 7 receptor. Summed up:
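Rat 5-HT7 receptor expressed in CHO or Sf9 cells; [3H]-5-HT radioligand displacement.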

Assay [7] deals with Serotonin 3 (5-HT3) receptor. As to the kind of experiment: Inhibition of [3H]GR-65630 binding to rabbit ileum muscularis 5-HT3 receptor. The class given is tissue-based, Oryctolagus cuniculus.
Assay [8] concerns the target 5-hydroxytryptamine receptor 4 (Cavia porcellus, UniProt O70528). As to the kind of experiment: Inhibition of [3H]- GR-113808 binding to guinea pig striatum 5-HT4 receptor. The class given is tissue-based.
Assay [9] in a line: Inhibition of [3H]- LSD binding to 5-HT5 receptor expressed in CHO cells. The class given is cell-based.
The target in assay [10] is T1, 5-hydroxytryptamine receptor 6. In words: Inhibition of [3H]5-HT binding to rat 5-HT6 receptor.

5-hydroxytryptamine receptor 7 (Rattus norvegicus), sequence (P32305 whole entry): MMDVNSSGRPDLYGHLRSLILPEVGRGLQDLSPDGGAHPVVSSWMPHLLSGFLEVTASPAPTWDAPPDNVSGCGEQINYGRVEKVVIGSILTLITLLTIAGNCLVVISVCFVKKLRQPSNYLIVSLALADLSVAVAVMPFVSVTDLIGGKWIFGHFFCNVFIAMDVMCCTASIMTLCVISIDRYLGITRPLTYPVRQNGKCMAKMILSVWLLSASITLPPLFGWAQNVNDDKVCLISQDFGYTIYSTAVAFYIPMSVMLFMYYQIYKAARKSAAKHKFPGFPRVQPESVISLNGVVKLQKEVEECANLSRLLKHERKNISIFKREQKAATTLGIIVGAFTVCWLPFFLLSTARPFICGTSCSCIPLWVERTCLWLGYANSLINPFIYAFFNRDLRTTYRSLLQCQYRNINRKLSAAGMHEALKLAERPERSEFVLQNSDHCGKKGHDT
5-hydroxytryptamine receptor 7, sequence (P32305 whole entry): as above
D(1A) dopamine receptor, sequence (P18901 whole entry): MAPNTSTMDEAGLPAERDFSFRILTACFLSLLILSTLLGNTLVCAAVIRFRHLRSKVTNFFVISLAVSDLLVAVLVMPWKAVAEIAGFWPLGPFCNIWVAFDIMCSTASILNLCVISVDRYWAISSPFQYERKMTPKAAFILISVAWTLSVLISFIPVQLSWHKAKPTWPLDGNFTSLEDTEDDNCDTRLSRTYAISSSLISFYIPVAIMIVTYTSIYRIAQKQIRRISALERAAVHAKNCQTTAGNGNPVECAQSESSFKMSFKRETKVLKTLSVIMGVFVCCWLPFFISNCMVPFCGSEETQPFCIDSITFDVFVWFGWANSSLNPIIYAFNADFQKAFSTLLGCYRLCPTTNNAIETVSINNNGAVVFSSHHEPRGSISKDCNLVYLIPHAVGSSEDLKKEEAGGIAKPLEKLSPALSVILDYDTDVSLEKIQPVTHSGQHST
5-hydroxytryptamine receptor 4, sequence (O70528 whole entry): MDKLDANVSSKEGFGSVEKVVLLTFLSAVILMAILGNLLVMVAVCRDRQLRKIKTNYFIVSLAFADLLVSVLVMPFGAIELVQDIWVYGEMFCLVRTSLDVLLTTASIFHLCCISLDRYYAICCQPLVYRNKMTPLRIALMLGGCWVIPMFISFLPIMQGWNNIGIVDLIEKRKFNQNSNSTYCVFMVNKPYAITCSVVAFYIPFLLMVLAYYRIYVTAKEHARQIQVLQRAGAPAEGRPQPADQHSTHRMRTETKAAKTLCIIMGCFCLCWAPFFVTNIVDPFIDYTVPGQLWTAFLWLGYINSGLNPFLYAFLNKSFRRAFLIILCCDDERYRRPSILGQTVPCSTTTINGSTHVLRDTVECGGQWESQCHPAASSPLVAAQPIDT

For the compound `CCCN(CCC)[C@H]1CCc2c(cccc2-c2c(OC)cccc2OC)C1`, the Ki is above 1000 nM at Adrenergic receptor beta; above 1000 nM at D(1A) dopamine receptor; above 900 nM in [1]; above 1000 nM in [2]; 347 nM in assay [3]; 2090 nM in assay [4]. The compound further showed a Ki in assay [6] of 7.9 nM. The Efficacy in [5] is 100%.
For `COc1cccc(OC)c1-c1cccc2c1CC[C@H](N(C)C)C2`, the Ki on Adrenergic receptor beta was above 1000 nM; on D(1A) dopamine receptor, above 1000 nM; in [2], above 1000 nM; in assay [9], 65 nM; in [3], 1420 nM; in assay [4], 188 nM. In assay [6], this compound registered a Ki of 2.55 nM. Further, the IC50 in [7], in [8] and in [10] was above 1000 nM in each case. In [5], the Efficacy is below 10%.

By Ki is commonly meant a measure of affinity in units of concentration, obtained from inhibition or displacement. The term IC50 denotes the concentration that inhibits the measured activity by half.
